Data: ChEMBL document CHEMBL1926549, “First chemical feature-based pharmacophore modeling of potent retinoidal retinoic acid metabolism blocking agents (RAMBAs): identification of novel RAMBA scaffolds” (Eur J Med Chem, 2012)

system: not listed separately; experiment: Inhibition of CYP26 in hamster liver microsomes assessed as [11,12-[3H]ATRA metabolism treated 3 mins before [11,12,3H]ATRA addition measured after 30 mins by HPLC analysis; design: species or system Cricetinae, Microsome; conditions: not given

| Structure (SMILES) | IC50 |
| --- | --- |
| CC1=C(/C=C/C(C)=C/C=C/C(C)=C/C(=O)n2ccnc2)C(C)(C)CCC1n1cncn1 (racemic) | 0.05 nM |
| COC(=O)/C=C(C)/C=C/C=C(C)/C=C/C1=C(C)C(n2ccnc2)CCC1(C)C (racemic) | 0.009 nM |
| CC1=C(/C=C/C(C)=C/C=C/C(C)=C/C(=O)O)C(C)(C)CCC1n1ccnc1 (racemic) | 2.33 nM |
| CC1=C(/C=C/C(C)=C/C=C/C(C)=C/C(=O)O)C(C)(C)CCC1n1cncn1 (racemic) | 5.84 nM |
| COC(=O)/C=C(C)/C=C/C=C(C)/C=C/C1=C(C)C(n2cncn2)CCC1(C)C (racemic) | 2 nM |

system: Cricetinae; experiment: Inhibition of CYP26 in hamster liver microsomes assessed as [11,12-[3H]ATRA metabolism at 100 nM treated 3 mins before [11,12,3H]ATRA addition measured after 30 mins by HPLC analysis; conditions: Microsome
Procedure, shortened: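 Hamster liver microsomes (500 μg/mL stock) were used in 0.1 M phosphate buffer, pH 7.4, with NADPH (20 mM stock), MgCl2 and BSA. Inhibitor at 100 nM in DMSO was preincubated for 3 min at 37 °C. [11,12-3H]-ATRA was then added at 20 μM and incubated 30 min under oxygen at 37 °C. The reaction was stopped with formic acid, extracted with ethyl acetate/methanol/BHA, and radiolabelled polar metabolites were quantified by HPLC.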

| Structure (SMILES) | inhibition |
| --- | --- |
| C/C(=N\Cc1cccc(C/N=C(\C)c2ccccc2O)c1)c1ccccc1O | 38.6% |
| CNC(=S)N/N=C(\C)CCCCCCCCCCCC/C(C)=N/NC(=S)NC | 21.2% |
| CCOC(=O)CCCCCCCCCCCCCCCCC(=O)OCC | 29.5% |
| COC(=O)CCCCCc1ccc(Cc2ccc(CCCCCC(=O)OC)cc2)cc1 | 31.4% |
| COc1ccc(/C(C)=N/OC(=O)c2cc(OC)c(OC)c(OC)c2)cc1CSc1ccccn1 | 28.5% |
| CC(SCCCCCCCCCCSC(C)C(=O)O)C(=O)O (stereo not given) | 20.5% |
| CCCCCCC(CCCCCCCCCCC(=O)OC(C)(C)C)OC(C)=O (stereo not given) | 36.2% |
| O=C(Oc1ccc(CC/C=C/CCc2ccc(OC(=O)c3ccccc3)cc2)cc1)c1ccccc1 | 30.4% |
| COc1cc(/C=N/CCCC/N=C/c2cc(OC)c(OC)c(OC)c2)cc(OC)c1OC | 27.3% |
| O=C(Nc1ccc(OCCCCCOc2ccccc2)cc1)C(F)(F)F | 34.8% |
| C/C(=N\CCCCCC/N=C(\C)c1cc(O)ccc1O)c1cc(O)ccc1O | 22.2% |
| Cc1nc(N)nc(O)c1CCCNc1ccc(CCCCC(=O)CCl)cc1 | 42.8% |
| COC(=O)c1cc(OCC#CC#CCOc2ccc(O)c(C(=O)OC)c2)ccc1O | 17.9% |
| CCOc1cc(/C=N/N2CCN(/N=C/c3ccc(O)c(OCC)c3)CC2)ccc1O | 34.3% |
| Nc1nc(Cl)cc(NCCCCCCCCNc2cc(Cl)nc(N)n2)n1 | 18.1% |
| Cc1cc(CC(C)C2CCC(C)C(c3ccc(O)c(C)c3)C2)ccc1O (stereo not given) | 33.8% |
| CCOC(=O)/C=C(\C)NCCSSCCN/C(C)=C/C(=O)OCC | 54.7% |
| Cc1nc(N)nc(O)c1CCCNc1ccc(CCCCC2(CCl)OCCO2)cc1 | 29.4% |
| CCOC(=O)c1cnn(-c2ccc(Cc3ccc(-n4ncc(C(=O)OCC)c4C)cc3)cc2)c1C | 49.8% |
| Nc1nc(Cl)cc(NCCCCCCCCCCNc2cc(Cl)nc(N)n2)n1 | 32.7% |
